Measurements from ChEMBL document CHEMBL1155141, “Pyrophosphorolytic excision of nonobligate chain terminators by hepatitis C virus NS5B polymerase” (Antimicrob Agents Chemother, 2007).
Activity calls are given as the source filed them. The rule behind the calls is not given here.

Key:
Hepacivirus hominis [1] = experiment: Inhibition of HCV NS5B polymerase assessed as chain termination of RNA synthesis
[2] = Inhibition of HCV NS5B polymerase assessed as blocking of full length RNA product formation by single-nucleotide incorporation assay; parameters: species or system Hepacivirus hominis
Summary of the method: (§1)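 Run 30 min with 3 μM each NTP, competing nucleotide 300 nM. Full-length product was resolved on urea gels and quantified by phosphorimager. IC50 came from a four-parameter logistic fit, three independent experiments. The ratio is S282T IC50 over wild-type IC50.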

[3] = target: RNA-directed RNA polymerase (Hepacivirus hominis, UniProt O39930, S282T); experiment: Inhibition of HCV NS5B polymerase S282T mutant assessed as blocking of full length RNA product formation by single-nucleotide incorporation assay; summary of the method: as §1
Hepacivirus hominis [4] = experiment: Ratio of IC50 for HCV NS5B polymerase S282T mutant to IC50 for HCV NS5B polymerase by single-nucleotide incorporation assay; summary of the method: as §1

RNA-directed RNA polymerase, sequence (O39930 entry or part of it S282T): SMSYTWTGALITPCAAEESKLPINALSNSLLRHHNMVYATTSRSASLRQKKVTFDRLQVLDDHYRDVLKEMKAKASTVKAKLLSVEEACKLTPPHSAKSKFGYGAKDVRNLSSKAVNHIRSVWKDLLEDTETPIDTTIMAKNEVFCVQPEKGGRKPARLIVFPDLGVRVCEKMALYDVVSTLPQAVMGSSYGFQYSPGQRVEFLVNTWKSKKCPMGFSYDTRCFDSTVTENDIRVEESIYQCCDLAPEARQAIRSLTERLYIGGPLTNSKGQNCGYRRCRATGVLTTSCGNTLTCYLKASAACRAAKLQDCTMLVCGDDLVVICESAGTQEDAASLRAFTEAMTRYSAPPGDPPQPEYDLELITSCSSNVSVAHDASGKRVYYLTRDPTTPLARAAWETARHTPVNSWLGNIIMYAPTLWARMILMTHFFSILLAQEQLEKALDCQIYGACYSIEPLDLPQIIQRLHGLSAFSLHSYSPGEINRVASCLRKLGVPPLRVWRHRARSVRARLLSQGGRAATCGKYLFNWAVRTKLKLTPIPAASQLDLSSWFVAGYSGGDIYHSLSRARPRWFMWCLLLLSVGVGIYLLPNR

Row | SMILES | Activity (Hepacivirus hominis [1]) | IC50 [2] [µM] | IC50 [3] [µM] | Ratio IC50 (Hepacivirus hominis [4])
1 | Nc1ccn([C@@H]2O[C@H](COP(=O)(O)OP(=O)(O)OP(=O)(O)O)C[C@H]2O)c(=O)n1 | Active | 0.46 | 0.77 | 1.7
2 | C[C@@]1(O)[C@H](O)[C@@H](COP(=O)(O)OP(=O)(O)OP(=O)(O)O)O[C@H]1n1ccc(N)nc1=O [2'-C-METHYLCYTIDINE TRIPHOSPHATE] | – | 6.3 | 60 | 9.5
3 | Nc1ncnc2c1ncn2[C@@H]1O[C@H](COP(=O)(O)OP(=O)(O)OP(=O)(O)O)C[C@H]1O | Active | 4.4 | 8.8 | 2
4 | C[C@@]1(O)[C@H](O)[C@@H](COP(=O)(O)OP(=O)(O)OP(=O)(O)O)O[C@H]1n1cnc2c(N)ncnc21 | – | 4.2 | > 100 | > 24
5 | O=c1ccn([C@@H]2O[C@H](COP(=O)(O)OP(=O)(O)OP(=O)(O)O)C[C@H]2O)c(=O)[nH]1 | Active | – | – | –
6 | Nc1nc2c(ncn2[C@@H]2O[C@H](COP(=O)(O)OP(=O)(O)OP(=O)(O)O)C[C@H]2O)c(=O)[nH]1 | Active | – | – | –
